Measured values reported in ChEMBL document CHEMBL4152324 (Eur J Med Chem, 2018).
Activity calls are given as the source filed them. The calls are words filed in the database; no cut-off is given here.

Legend:
[1] = target: T1, NAD-dependent protein deacetylase sirtuin-2 (Homo sapiens, UniProt Q8IXJ6); assay: Inhibition of recombinant His-tagged SIRT2 (56 to 356 residues) (unknown origin) expressed in Escherichia coli Transetta(DE3) using AcIQF as substrate preincubated for 30 mins followed by substrate and NAD+ addition measured after 2 hrs by fluorescence assay
T1 sequence (Q8IXJ6 whole entry): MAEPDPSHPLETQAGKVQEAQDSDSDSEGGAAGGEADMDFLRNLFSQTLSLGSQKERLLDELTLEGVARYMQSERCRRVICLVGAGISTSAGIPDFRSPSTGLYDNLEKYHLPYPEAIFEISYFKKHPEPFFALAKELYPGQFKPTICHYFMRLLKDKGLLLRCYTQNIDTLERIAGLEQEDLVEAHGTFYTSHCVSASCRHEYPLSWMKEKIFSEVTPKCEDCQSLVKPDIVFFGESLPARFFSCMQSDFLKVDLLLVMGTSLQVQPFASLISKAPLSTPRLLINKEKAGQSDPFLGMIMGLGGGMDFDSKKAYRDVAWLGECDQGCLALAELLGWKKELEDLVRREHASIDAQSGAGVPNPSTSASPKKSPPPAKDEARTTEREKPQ

NCI-H441 [2] = assay: Antiproliferative activity against human NCI-H441 cells assessed as reduction in EdU incorporation at 30 uM after 48 hrs by DAPI staining based fluorescence microscopic method; type: functional, cell-based
Method in brief: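 Cells in 96-well plates treated with DMSO vehicle or compound (30 μM) for 48 h. Proliferation measured by EdU incorporation kit per manufacturer. EdU and DAPI nuclear fluorescence imaged on a high-content reader.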

NCI-H441 [3] = assay: Induction of apoptosis in human NCI-H441 cells assessed as late apoptotic cells at 30 uM after 48 hrs by Annexin V-FITC/propidium iodide staining based flow cytometry (reference value: 7.25%); type: functional
NCI-H441 [4] = assay: Induction of apoptosis in human NCI-H441 cells assessed as live cells at 30 uM after 48 hrs by Annexin V-FITC/propidium iodide staining based flow cytometry (reference value: 88.5%); type: functional
NCI-H441 [5] = assay: Anticlonogenic activity against human NCI-H441 cells at 10 to 30 uM after 2 weeks by crystal violet staining based assay; type: functional, cell-based
Method in brief: (§1)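 Cells seeded at 5,000 per well in six-well plates and exposed to DMSO vehicle or compound for 2 weeks, with agents replaced every 3 days. Cells then fixed with methanol and stained with 0.05% crystal violet (w/v).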

NCI-H441 [6] = assay: Antimigratory activity against human NCI-H441 cells assessed as reduction in wound closure at 30 uM after 24 hrs by light microscopic method; type: functional, cell-based
Method in brief: (§2)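 Confluent monolayers in 12-well plates were scratched with a sterile pipette tip, then treated with DMSO vehicle or compound for 24 h. Wounds photographed by digital camera on a light microscope.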

NCI-H441 [7] = assay: Antiproliferative activity against human NCI-H441 cells after 72 hrs by MTT assay; type: functional, cell-based; conditions: NCI-H441, 72 h
Method in brief: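 Cells in 96-well plates given DMSO vehicle or a range of compound concentrations for 72 h. MTT reagent (5 mg/mL stock) added, then 4 h at 37 °C. Formazan dissolved overnight in 20% acidified SDS (w/v), absorbance read at 570 nm. IC50 taken from the viability profile.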

NCI-H441 [8] = assay: Induction of apoptosis in human NCI-H441 cells assessed as early apoptotic cells at 30 uM after 48 hrs by Annexin V-FITC/propidium iodide staining based flow cytometry (reference value: 2.47%); type: functional
NCI-H441 [9] = assay: Induction of apoptosis in human NCI-H441 cells assessed as necrotic cells at 30 uM after 48 hrs by Annexin V-FITC/propidium iodide staining based flow cytometry (reference value: 1.79%); type: functional
NCI-H441 [10] = assay: Anti-invasive activity against human NCI-H441 cells at 30 uM after 48 hrs by crystal violet staining based transwell assay; type: functional, cell-based
Method in brief: (§3)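 H441 cells in serum-free RPMI1640 seeded at 5 × 10⁴/100 μL into Matrigel-precoated insert upper chambers, with DMSO vehicle or compound in serum-free medium above. Lower chambers held RPMI1640 complete medium. After 48 h, invaded cells fixed with methanol and stained with 0.05% crystal violet (w/v).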

[11] = target: T2, NAD-dependent protein deacetylase sirtuin-2 (Homo sapiens) (UniProt Q8IXJ6); assay: Inhibition of SIRT2 in human NCI-H441 cells assessed as increase in acetylated alpha-tubulin level after 72 hrs by Western blot analysis; type: cell-based
T2 sequence (whole entry): T1 sequence (Q8IXJ6 whole entry)
Method in brief: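 H441 cells (ATCC, passaged <6 months after resuscitation) exposed to compound for 72 h. Whole-cell lysates separated by SDS-PAGE, transferred to PVDF and probed with anti-Ac-α-tubulin and anti-α-tubulin (1:1,000), then HRP secondaries (1:5,000) with ECL detection. Ac-α-tubulin normalized to α-tubulin, expressed relative to untreated control set to 1.0.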

NCI-H441 [12] = assay: Antimigratory activity against human NCI-H441 cells assessed as reduction in wound closure at 10 to 30 uM after 24 hrs by light microscopic method; type: functional, cell-based; method in brief: as §2
NCI-H441 [13] = assay: Anti-invasive activity against human NCI-H441 cells after 48 hrs by crystal violet staining based transwell assay; type: functional, cell-based; method in brief: as §3
NCI-H441 [14] = assay: Anticlonogenic activity against human NCI-H441 cells at 3 to 30 uM after 2 weeks by crystal violet staining based assay; type: functional, cell-based; method in brief: as §1

Row | Structure (SMILES) | IC50 ([1]; read-out: IC50) [µM] | further results
1 | O=C(COc1cccc2ccccc12)Nc1cccc(COc2ccc(NC(=O)c3cccs3)cc2)c1 | > 300 | 
2 | O=C(CSc1nnc2ccccn12)Nc1cccc(COc2ccc(NC(=O)c3cccs3)cc2)c1 | > 300 | 
3 | Cc1cc(C)nc(SCC(=O)Nc2cccc(COc3cccc(NC(=O)c4ccccn4)c3)c2)n1 | > 300 | 
4 | Cc1cc(C)nc(SCC(=O)Nc2cccc(COc3ccc(NC(=O)C4CCCN4)cc3)c2)n1 (centres undefined) | 41.3 | 
5 | Cc1cc(C)nc(SCC(=O)Nc2cccc(COc3ccc(NC(=O)CCCN[C@@H]4CCCC[C@H]4O)cc3)c2)n1 | 175 | 
6 | Cc1cc(C)nc(SCC(=O)Nc2cccc(COc3cccc(NC(=O)c4cnn(C)c4)c3)c2)n1 | 93.7 | Activity (NCI-H441 [2]): inactive; Activity (NCI-H441 [3]): 7.39%; Activity (NCI-H441 [4]): 87.8%; Activity (NCI-H441 [5]): inactive; Activity (NCI-H441 [6]): inactive; IC50 (NCI-H441 [7]): > 100 µM; Activity (NCI-H441 [8]): 2.61%; Activity (NCI-H441 [9]): 2.21%; Activity (NCI-H441 [10]): inactive
7 | CNC(=S)NCCCC(=O)Nc1ccc(OCc2cccc(NC(=O)CSc3nc(C)cc(C)n3)c2)cc1 | 9.56 | 
8 | Cc1cc(C)nc(SCC(=O)Nc2cccc(COc3ccc(NC(=O)CCN[C@@H]4CCCC[C@H]4O)cc3)c2)n1 | > 300 | 
9 | Cc1cc(C)nc(SCC(=O)Nc2cccc(COc3ccc(NC(=O)CCN)cc3)c2)n1 | 300 | 
10 | Cc1cc(C)nc(SCC(=O)Nc2cccc(COc3ccc(NC(=O)C4CCCN4C(=O)OC(C)(C)C)cc3)c2)n1 (centres undefined) | 76.1 | 
11 | CC(C)n1ncnc1SCC(=O)Nc1cccc(COc2ccc(NC(=O)c3cccs3)cc2)c1 | 270 | 
12 | CC(=O)NCC(=O)Nc1ccc(OCc2cccc(NC(=O)CSc3nc(C)cc(C)n3)c2)cc1 | > 300 | 
13 | Cc1cc(C)nc(SCC(=O)Nc2cccc(COc3ccc(NC(=O)CCCNC(=O)OC(C)(C)C)cc3)c2)n1 | > 300 | 
14 | Cc1cc(C)nc(SCC(=O)Nc2cccc(COc3ccccc3)c2)n1 | 25.9 | IC50 ([1]; read-out: pIC50 (converted)): 26.3 µM
15 | Cc1cc(C)nc(SCC(=O)Nc2cccc(COc3ccc(NC(=O)CCCN)cc3)c2)n1 | 70.6 | 
16 | Cn1nnnc1SCC(=O)Nc1cccc(COc2ccc(NC(=O)c3cccs3)cc2)c1 | 44.5 | 
17 | Cc1cc(C)nc(SCC(=O)Nc2cccc(COc3cccc(NC(=O)C4CCCN4C(=O)OC(C)(C)C)c3)c2)n1 (centres undefined) | 15.2 | 
18 | Cc1cc(C)nc(SCC(=O)Nc2cccc(COc3cccc(NC(=O)c4ccco4)c3)c2)n1 | 123 | 
19 | Cn1cc(C(=O)Nc2ccc(OCc3cccc(NC(=O)CSc4nnc5ccccn45)c3)cc2)cn1 | > 300 | 
20 | Cc1cc(C)nc(SCC(=O)Nc2cccc(COc3cccc(NC(=O)C4CCOCC4)c3)c2)n1 | 169 | 

Row | Structure (SMILES) | IC50 ([1]; read-out: IC50) [µM] | further results
21 | Cc1cc(C)cc(OCC(=O)Nc2cccc(COc3ccc(NC(=O)c4cccs4)cc3)c2)c1 | > 300 | 
22 | Cc1cc(C)nc(SCC(=O)Nc2cccc(COc3ccc(NC(=O)c4cccs4)cc3)c2)n1 | 3.41 | 
23 | Cc1cc(C)nc(SCC(=O)Nc2cccc(COc3ccc(NC(=O)c4ccco4)cc3)c2)n1 | 3.1 | 
24 | COc1cccc(SCC(=O)Nc2cccc(COc3ccc(NC(=O)c4cccs4)cc3)c2)c1 | > 300 | 
25 | Cc1cc(C)nc(SCC(=O)Nc2cccc(COc3ccc(NC(=O)C4CCOCC4)cc3)c2)n1 | 1.32 | 
26 | C/C=C/C(=O)Nc1ccc(OCc2cccc(NC(=O)CSc3nc(C)cc(C)n3)c2)cc1 | 89.3 | 
27 | Cn1cc(C(=O)Nc2ccc(OCc3cccc(NC(=O)COc4cccc5ccccc45)c3)cc2)cn1 | > 300 | 
28 | Cc1cc(C)nc(SCC(=O)Nc2cccc(COc3cccc(NC(=O)C4CCCN4)c3)c2)n1 (centres undefined) | 142 | 
29 | Cc1cc(C)nc(SCC(=O)Nc2cccc(COc3cccc(NC(=O)c4cccs4)c3)c2)n1 | 128 | 
30 | CC(C)n1cnc(SCC(=O)Nc2cccc(COc3ccc(NC(=O)c4cccs4)cc3)c2)n1 | 142 | 
31 | Cc1cc(C)nc(SCC(=O)Nc2cccc(COc3ccc(NC(=O)c4ccccn4)cc3)c2)n1 | 29.4 | 
32 | Cc1cc(C)nc(SCC(=O)Nc2cccc(COc3ccc(NC(=O)c4cnn(C)c4)cc3)c2)n1 | 0.815 | Activity (NCI-H441 [2]): Active; Activity (NCI-H441 [3]): 7.22%; inhibition [11]: Dose-dependent effect; Activity (NCI-H441 [12]): Active; Activity (NCI-H441 [4]): 87.8%; Activity (NCI-H441 [13]): Dose-dependent effect; IC50 (NCI-H441 [7]): 3.93 µM; Activity (NCI-H441 [14]): Active; Activity (NCI-H441 [8]): 2.69%; Activity (NCI-H441 [9]): 2.26%
33 | Cc1cc(C)nc(SCC(=O)Nc2cccc(COc3ccc(NC(=O)CNC(=O)OCc4ccccc4)cc3)c2)n1 | > 300 | 
34 | Cc1cccc(SCC(=O)Nc2cccc(COc3ccc(NC(=O)c4cccs4)cc3)c2)c1 | > 300 | 
35 | Cc1cc(C)nc(SCC(=O)Nc2cccc(COc3ccc(NC(=O)CCNC(=O)OC(C)(C)C)cc3)c2)n1 | 300 | 
36 | O=C(CSc1nc[nH]n1)Nc1cccc(COc2ccc(NC(=O)c3cccs3)cc2)c1 | > 300 | 
37 | CCOCC(=O)Nc1ccc(OCc2cccc(NC(=O)CSc3nc(C)cc(C)n3)c2)cc1 | 110 | 
38 | CNC(=S)NCCC(=O)Nc1ccc(OCc2cccc(NC(=O)CSc3nc(C)cc(C)n3)c2)cc1 | 11.7 | 
39 | Cc1cc(C)nc(SCC(=O)Nc2cccc(COc3ccc(NC(=O)OC(C)(C)C)cc3)c2)n1 | 100 | 
